Hits are enriched below; roughly 1.5% of the tested compounds scored in any of these assays.
VLA-4 inh: inhibition in a human VLA-4 binding assay; 330,000 compounds, 0.2% hits; VLA-4 expressing cells, ligand binding flow cytometry; P13612; AID 2557; inhibition, % (about 7 µM as worked out from the volumes in the protocol); in the data active means inhibition above about 50%
Myeloid diff MLP: promotes myeloid progenitor differentiation; calls only at 10 µM; AID 624256; ER-HoxA9 myeloid progenitors, lysozyme-GFP differentiation, flow cytometry; 360,000 compounds, 1% hits;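 active means normalized GFP-positive differentiation at or above the plate's own cutoff, the solvent-only control mean plus 3 SD; inconclusive means no clear call, values can overlap the other calls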;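 further: cells exposed to compound for four days before flow analysis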
Platelet DG rel: platelet dense granule release activity | human platelet-rich plasma, SFLLRN dense granule ATP release, luminescence | inhibition, %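 (compounds screened at 7.5 µM in platelet-rich plasma)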 | 300,000 compounds, 0.22% hits | AID 1663;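 active means mean replicate score, as percent of positive control, at or above 50; inconclusive means mean below 50 but at least one replicate at or above 50; inactive means mean and every replicate below 50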
SENP1 FRET inh: blocks the human SENP1 SUMO protease catalytic domain. Q9P0U3. recombinant SENP1 catalytic domain, CyPet-SUMO1-YPet FRET cleavage. inhibition, % at 10 µM. 360,000 compounds, 0.21% hits. AID 624204;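 active means inhibition at least 30% at 10 µM, raw YFP signal under a set limit, fluorescence ratio 0.5 to 1.5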
Target sequence (Q9P0U3 419-644 limits assumed): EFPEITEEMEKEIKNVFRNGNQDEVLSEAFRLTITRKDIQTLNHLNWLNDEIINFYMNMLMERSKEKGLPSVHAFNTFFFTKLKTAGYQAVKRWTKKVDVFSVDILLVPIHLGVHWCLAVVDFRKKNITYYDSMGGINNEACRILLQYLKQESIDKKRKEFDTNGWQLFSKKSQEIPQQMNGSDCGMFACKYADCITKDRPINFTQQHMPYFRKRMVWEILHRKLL
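material = recombinant human SENP1 catalytic domain, His6-tagged | quantity = 20 pM enzyme | reagent = 25 nM SUMO1 FRET substrate | compound dosing = 10 µM single point, 0.5% DMSO | timing = 50 min enzyme reaction, room temperature, light-protected | detection = FRET, CFP and YFP emission | control set = no-enzyme low, enzyme-DMSO high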
Numbers stand for hits; i = inactive; ? = inconclusive; nt = no result shown; + = active, no number.

SMILES | VLA-4 inh | Myeloid diff MLP | Platelet DG rel | SENP1 FRET inh
C#C[C@]1(O)CCC2C3CCC4=C/C(=N/OCC(=O)NC(C)C(=O)NC(CCSC)C(=O)O)CC[C@]4(C)C3CC[C@@]21C (some centres not stated) | i | i | i | i
COc1ccc(CN2Cc3cnnn3-c3ccccc3C2C#N)cc1 (configuration not stated) | nt | ? | nt | i
CN(C)C(=S)SSC(=S)N(C)C | i | + | i | i
COc1ccc(-c2[nH]ncc2CNC(C)Cc2cccc(C)n2)cc1F (configuration not stated) | i | i | i | i
CCOC(=O)CNC(=O)N1Cc2ccccc2-n2nncc2C1 | nt | + | nt | i
S=C(NC1CCCCC1)N1CCC(c2cnc[nH]2)CC1 | i | i | i | i
O=c1[nH]c(CN2CC=C(c3ccccc3)CC2)nc2scc(-c3ccccc3)c12 | i | + | i | i
O=C(O)c1nn(Cc2ccc(Cl)cc2)c2ccccc12 | nt | + | nt | i
COc1ccc(CN2Cc3cnnn3-c3ccccc3C2c2ccccc2)cc1 (configuration not stated) | nt | + | nt | i
CCN(CC)CCCN=Cc1c(O)n(-c2ccccc2F)c(=O)[nH]c1=O | i | i | i | i
COCCCN=Cc1c(O)[nH]c(=S)[nH]c1=O | i | i | i | i
O=[N+]([O-])c1ccc(C(c2ccc([N+](=O)[O-])cc2)c2ccc([N+](=O)[O-])cc2)cc1 | nt | + | nt | i
Cc1cc(C)c(N=Cc2c(O)[nH]c(=O)[nH]c2=O)c(C)c1 | i | i | i | i
O=c1[nH]c(=S)n(-c2ccccc2F)c(O)c1C=Nc1ccc(N2CCOCC2)cc1 | i | i | i | 67
CN(C(=O)CN1CC=C(c2ccccc2)CC1)c1c(N)n(Cc2ccccc2)c(=O)[nH]c1=O | i | i | i | i
COC(=O)C1=C(c2ccc(OCc3ccccc3)cc2)C[C@@H]2CC[C@H]1N2C(=O)NCc1cccc(C(F)(F)F)c1 | i | i | nt | i
CC1=NCCc2c1[nH]c1ccccc21 | i | i | i | i
Nc1ccc2ccc3cccc[n+]3c2c1 | i | + | i | i
O=C(COc1ccccc1)c1cn(Cc2ccccc2)c2ccccc12 | i | + | i | i
N#CC1c2ccccc2-n2nncc2CN1S(=O)(=O)c1ccc(Cl)cc1 (configuration not stated) | nt | i | nt | i
O=c1cc(C(F)(F)F)c2cc3c4c(c2o1)CCCN4CCC3 | i | + | i | i
CCN1C[C@]2(COC)CC[C@H](OC)[C@@]34C1[C@]1(OCO[C@@]15C[C@H](OC)[C@H]1C[C@@H]3[C@@H]5[C@H]1OC)[C@@H](O)[C@H]24 | i | i | nt | i
CC(C)c1ccc(N2C(=O)NC(=O)/C(=C/C=C/c3ccco3)C2=O)cc1 | i | + | i | i
C[C@]12CC3CC(N)(C1)C[C@@](C)(C3)C2 | i | i | i | i
COC(=O)C1=C(c2ccccc2OCc2ccccc2)C[C@@H]2CC[C@H]1N2C(=O)NC1CCN(Cc2ccccc2)CC1 | i | + | nt | i
SMILES | VLA-4 inh | Myeloid diff MLP | Platelet DG rel | SENP1 FRET inh
CCCCn1c(O)c(C(=O)/C=C/c2c[nH]c3ccccc23)c(=O)[nH]c1=O | i | + | i | i
CN1/C(=C\C=C2C(=O)NC(=S)NC2=O)C(C)(C)c2ccccc21 | nt | + | i | i
COC(=O)C1=C(c2ccc(F)cc2OCc2ccccc2)C[C@@H]2CC[C@H]1N2C(=O)NCc1cc(C)oc1C(F)(F)F | i | i | nt | i
Cc1ccc(C(O)P(=O)(Oc2ccccc2)Oc2ccccc2)cc1 (configuration not stated) | i | i | i | i
COc1cc(/C=C/c2nc3ccccc3c(=O)n2-c2cccc(O)c2)ccc1O | i | + | i | i
CCc1ccccc1N1C(=O)/C(=C/c2ccc(N3CCN(C)CC3)o2)C(=O)NC1=S | i | i | i | 43
Cn1c(O)c(/C=C/C=Nc2ccccc2)c(=O)n(C)c1=S | i | + | i | i
Cc1c(C)c2ccc(OCC(=O)N3CCC(C(=O)O)(c4ccccc4)CC3)c(C)c2oc1=O | i | i | i | i
O=C(Cc1cccs1)N1Cc2ccccc2-n2nncc2C1 | nt | i | nt | i
CNC(=O)Oc1ccc2c(c1)C(=O)c1ccccc1CO2 | i | + | i | i
Cc1cccc(C2=NCC(=O)N(CC(=O)NCc3ccco3)c3sc4c(c32)CCCC4)c1 | i | i | i | i
CN1C(=O)C(=Cc2ccc(N3CCCCCC3)o2)C(=O)N(C)C1=S | i | + | nt | i
Cc1[nH]n(-c2ccccc2)c(=O)c1C(c1ccc([N+](=O)[O-])cc1)c1c(C)[nH]n(-c2ccccc2)c1=O | i | i | i | i
COc1ccc2c3c([nH]c2c1)C(C)NCC3 (configuration not stated) | i | + | i | i
CCCCn1c(NC(=O)c2ccc(Br)o2)c(C(=O)OCC)c2nc3ccccc3nc21 | i | + | i | i
CCCCCc1nc2c(c(=O)c3ccccc3n2C)c(=O)n1C1CCCCCC1 | i | + | i | i
O=c1[nH]c(=S)[nH]c(O)c1N=Nc1ccc2c(c1)OCO2 | i | i | i | i
C[n+]1c(-c2ccccc2)c2cc(N)ccc2c2ccc(N)cc21 | i | + | i | i
Cc1ccc2c(c1)c(=O)c1c3n2CCN(CC2CO2)C3CC1 (configuration not stated) | i | i | i | i
CC1=CC(=C2C(=O)NC(=S)NC2=O)C=C(C(F)(F)F)N1CCc1ccccc1 | i | nt | i | nt
O=c1[nH]c(CN2CC=C(c3ccccc3)CC2)nc2cc(C(F)(F)F)ccc12 | i | + | ? | i
CCCCCc1nc2ccccc2c(=O)n1-c1ccccc1[N+](=O)[O-] | i | i | i | i
O=C1NC(=O)C(CCc2ccncc2)(Cc2ccc3c(c2)OCO3)C(=O)N1CCc1ccccc1 (configuration not stated) | i | + | i | i
COc1cccc(OCc2cc(C(=O)N3C[C@H]4C[C@@H](C3)c3cccc(=O)n3C4)no2)c1 | nt | i | i | i
c1cc2c(cc1[C@H]1OCC3C1CO[C@@H]3c1ccc3c(c1)OCO3)OCO2 (some centres not stated) | i | i | nt | i
SMILES | VLA-4 inh | Myeloid diff MLP | Platelet DG rel | SENP1 FRET inh
O=C1NC(=O)C(=Cc2ccc(-c3cc(Cl)ccc3[N+](=O)[O-])o2)C(=O)N1 | nt | + | i | i
C=CCn1c(O)c(/C=N/N2CCCCC2)c(=O)[nH]c1=O | i | i | i | i
Cn1nccc1C(=O)N1CCC2(CC1)OCCO2 | i | i | i | i
COc1ccc(-n2c(O)c(C(C)=NCCc3c[nH]c4ccccc34)c(=O)[nH]c2=O)cc1 | i | i | i | i
O=c1[nH]c(O)c(N=Nc2ccc3c(c2)OCCO3)c(=O)[nH]1 | i | i | i | 39
Cc1ccc(S(=O)(=O)N2Cc3cnnn3-c3ccccc3C2C#N)cc1 (configuration not stated) | nt | + | nt | i
O=C1NC(=S)SC1=Cc1ccc(N(CCCl)CCCl)cc1 | nt | + | nt | i
CCOC(=O)CNC(=O)N1Cc2cc(-c3ccccc3)ccc2-n2nncc2C1 | nt | i | nt | i
COC(=O)C1=C(c2ccc(-c3ccccc3)c(F)c2)C[C@@H]2CC[C@H]1N2C(=O)NCc1cc(C)oc1C(F)(F)F | i | i | nt | i
Cc1cccc(N2C(=O)/C(=C/c3ccc(N4CCN(C)CC4)o3)C(=O)NC2=S)c1C | i | i | i | 34
